Consider three molecules from paper PMC10360043 (FASEB journal : official publication of the Federation of …, 2023).

The target in one data set is PDI (Homo sapiens, UniProt P07237). As to the kind of experiment: Insulin-based turbidimetric assay, PDI. It is filed as biochemical. The settings on record: insulin turbidity assay, 6-point dose curve. The procedure, abridged: (§1)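 Recombinant enzymes were purchased. Test compound was tested as a 6-point dilution series with enzyme at 10 μg/mL final (ERp5 at 30 μg/mL), 125 μM bovine recombinant insulin, 2 mM EDTA and 100 mM potassium phosphate. The reaction was started with 0.3 mM DTT, and insulin aggregation turbidity was read every minute for 75 min.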
PDI, sequence (P07237 18-508): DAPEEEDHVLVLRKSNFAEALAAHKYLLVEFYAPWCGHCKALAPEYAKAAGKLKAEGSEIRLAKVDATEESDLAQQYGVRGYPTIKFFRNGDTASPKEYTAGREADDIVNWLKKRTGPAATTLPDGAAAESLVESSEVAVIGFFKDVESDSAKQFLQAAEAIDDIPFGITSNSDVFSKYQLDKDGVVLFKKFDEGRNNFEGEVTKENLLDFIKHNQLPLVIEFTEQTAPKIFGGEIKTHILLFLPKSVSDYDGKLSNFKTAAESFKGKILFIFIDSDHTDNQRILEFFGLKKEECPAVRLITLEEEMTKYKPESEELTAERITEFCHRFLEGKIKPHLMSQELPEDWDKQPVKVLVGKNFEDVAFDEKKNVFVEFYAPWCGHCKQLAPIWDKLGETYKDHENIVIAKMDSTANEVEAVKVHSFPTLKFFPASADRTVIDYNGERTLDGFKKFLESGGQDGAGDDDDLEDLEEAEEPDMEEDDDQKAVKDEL

In a further data set the target is T1, ERp5 (Homo sapiens, UniProt Q15084).
T1 sequence (Q15084 20-440): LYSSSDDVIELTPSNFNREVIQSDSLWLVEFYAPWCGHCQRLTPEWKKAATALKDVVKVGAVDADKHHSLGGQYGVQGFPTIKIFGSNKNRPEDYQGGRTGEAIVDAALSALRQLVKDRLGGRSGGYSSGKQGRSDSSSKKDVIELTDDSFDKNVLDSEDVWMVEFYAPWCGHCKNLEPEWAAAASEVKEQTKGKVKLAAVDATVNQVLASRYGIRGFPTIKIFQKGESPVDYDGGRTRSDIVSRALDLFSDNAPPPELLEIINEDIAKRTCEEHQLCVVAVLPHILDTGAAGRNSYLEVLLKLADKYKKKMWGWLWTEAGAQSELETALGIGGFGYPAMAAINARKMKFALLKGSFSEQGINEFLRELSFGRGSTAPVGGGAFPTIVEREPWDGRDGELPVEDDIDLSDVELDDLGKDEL
As to the kind of experiment: Insulin-based turbidimetric assay, ERp5. The settings on record: insulin turbidity assay, 6-point dose curve. It counts as biochemical. The procedure, abridged:
as §1

The next data set has as its target T2, ERp57 (Homo sapiens, UniProt P30101).
T2 sequence (P30101 25-505): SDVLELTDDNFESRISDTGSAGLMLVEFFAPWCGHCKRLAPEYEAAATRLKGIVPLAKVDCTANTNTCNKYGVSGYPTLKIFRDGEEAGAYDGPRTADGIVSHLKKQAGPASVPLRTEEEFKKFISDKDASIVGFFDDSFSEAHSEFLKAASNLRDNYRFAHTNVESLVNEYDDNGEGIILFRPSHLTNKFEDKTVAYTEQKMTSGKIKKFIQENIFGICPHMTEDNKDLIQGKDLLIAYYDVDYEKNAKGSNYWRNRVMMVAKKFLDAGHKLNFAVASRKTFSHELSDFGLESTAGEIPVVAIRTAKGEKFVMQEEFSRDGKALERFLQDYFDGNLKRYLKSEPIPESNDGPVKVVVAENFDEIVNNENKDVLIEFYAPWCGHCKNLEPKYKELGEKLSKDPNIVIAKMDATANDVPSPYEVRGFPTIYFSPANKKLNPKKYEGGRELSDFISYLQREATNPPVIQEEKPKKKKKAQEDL
As to the kind of experiment: Insulin-based turbidimetric assay, ERp57. The settings on record: insulin turbidity assay, 6-point dose curve. It counts as biochemical. The procedure, abridged:
as §1

The next data set concerns the target T3, ERp72 (Homo sapiens, UniProt P13667).
T3 sequence (P13667 21-645): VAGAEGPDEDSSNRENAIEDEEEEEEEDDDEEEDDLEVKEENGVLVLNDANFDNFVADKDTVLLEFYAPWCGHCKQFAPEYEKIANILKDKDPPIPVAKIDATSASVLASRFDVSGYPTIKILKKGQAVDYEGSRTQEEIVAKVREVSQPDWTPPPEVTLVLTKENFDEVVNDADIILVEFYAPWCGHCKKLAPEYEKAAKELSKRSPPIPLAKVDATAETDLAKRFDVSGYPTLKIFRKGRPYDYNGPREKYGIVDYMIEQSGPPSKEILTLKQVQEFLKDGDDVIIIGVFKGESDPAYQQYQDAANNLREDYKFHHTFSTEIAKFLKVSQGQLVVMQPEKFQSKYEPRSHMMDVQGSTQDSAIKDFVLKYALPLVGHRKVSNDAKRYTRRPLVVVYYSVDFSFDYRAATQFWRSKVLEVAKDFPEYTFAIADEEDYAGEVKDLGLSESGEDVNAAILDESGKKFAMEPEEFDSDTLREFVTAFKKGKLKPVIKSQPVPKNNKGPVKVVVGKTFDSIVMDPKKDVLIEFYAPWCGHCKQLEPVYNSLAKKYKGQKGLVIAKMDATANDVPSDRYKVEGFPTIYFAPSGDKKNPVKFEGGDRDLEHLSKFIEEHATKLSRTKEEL
As to the kind of experiment: Insulin-based turbidimetric assay, ERp72. It is filed as biochemical. As to conditions: insulin turbidity assay, 6-point dose curve. Put shortly: as §1

Data set [1] has as its system PDI, ERp5, ERp57, and ERp72 levels in OVCAR8 cells. As to the kind of experiment: Western blot of thiol isomerase levels in OVCAR8 cells. It is filed as cell-based, human. The settings on record: 10 μM and 30 μM, 1 hour.
For a further data set, the system named is OVCAR8 cells. Kind of data set: PrestoBlue cell viability, OVCAR8. It is filed as cell-based, human. The settings on record: for OVCAR8 cell viability, time course: concentrations and timepoints used in Figure 4A and B.
The test system of a further data set is HEK293 cell line. Kind of data set: PrestoBlue cell viability, HEK293. It is filed as cell-based. As to conditions: Homo sapiens, HEK293, read-out: cell viability IC50. The procedure, abridged:
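HEK293 cells were maintained in high-glucose DMEM with 4 mM glutamine and 10% FBS. Cells were plated at 5,000 per well and grown 24 h, then exposed to test compound or vehicle for 2–24 h. PrestoBlue was added for 10–20 min at 37°C, and fluorescence was read (ex 560/em 590 nm). Signal was expressed as percent of control.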

The next data set relates to EGFR. Kind of data set: EGFR phosphorylation after EGF stimulation. It is filed as cell-based, human. The settings on record: for decrease of EGFR phosphorylation: then EGF, OVCAR8. Put shortly:
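OVCAR8 cells, grown to confluence, were serum-starved, exposed to test compound for 1 or 4 h, then stimulated with EGF (100 ng/mL final). Whole-cell extracts were made in M-PER, protein was quantified by Bradford, and samples were run on SDS-PAGE and transferred to PVDF. Blots were blocked in 5% milk/TBS, probed with anti-pEGFR-Y1068 and an HRP secondary in 3% BSA/TBS-0.1% Tween 20. Student's t-test versus the EGF control.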

The subject of another data set is Gab1. Kind of data set: Gab1 phosphorylation after EGF stimulation. It is filed as cell-based, human.
Data set [2] deals with tissue factor dependent Factor Xa generation. As to the kind of experiment: Factor Xa generation assay on OVCAR8 cells. The settings on record: 1, 3, 10, and 30 µM, 30 minutes; significant at 10 and 30 µM. It is filed as cell-based, human.
The test system of data set [3] is OVCAR8 tumors. Kind of data set: OVCAR8 xenograft in NOG mice. As to conditions: 30 mg/kg i.p. daily. It counts as in vivo.
Data set [4] has as its system OVCAR8 tumors. Kind of data set: OVCAR8 xenograft with cisplatin and gemcitabine. It counts as in vivo, NOG mice.
The next data set relates to CA-125. As to the kind of experiment: Pilot clinical trial, CA-125 in relapsed ovarian cancer. It is filed as in vivo, human.
For a further data set, the system named is plasma thiol isomerase. Kind of data set: Plasma thiol isomerase activity of patients. It is filed as in vivo, human. As to conditions: day 28 versus day 0, 40 mg twice daily.
Data set [5] can be described thus: Pilot clinical trial, adverse events. It counts as in vivo, human. The settings on record: 40 mg twice daily, four women.
Another data set concerns LTR2 receptor. As to conditions: cited from earlier work.
The conditions of data set [6]: double the FDA approved dose for asthma; cited from earlier work.
For data set [7] the following is noted: 40 mg, oral ingestion; cited from earlier work.
Another data set relates to LTR1 receptor. As to conditions: cited from earlier work.

The IC50 is the point on the concentration scale where inhibition reaches its midpoint. For the molecule `COc1cc(C(=O)NS(=O)(=O)c2ccccc2C)ccc1Cc1cn(C)c2ccc(NC(=O)OC3CCCC3)cc12` [zafirlukast], the “inhibition of PDI” value against PDI was “concentration-dependent manner”. Moreover, the “inhibition of ERp5” value on ERp5 is “concentration-dependent manner”. On ERp57, the “inhibition of ERp57” value is “concentration-dependent manner”. Besides, the “inhibition of ERp72” value on ERp72 is recorded as “concentration-dependent manner”. Also, in data set [1], the “change in thiol isomerase expression” value was “No significant change”. Moreover, the IC50 in the data set with OVCAR8 cells (Homo sapiens, OVCAR-8, read-out: cell viability IC50) is 12 µM; in the data set on HEK293 cell line it was > 100 µM. In the data set with OVCAR8 cells, the “OVCAR8 cell viability, time course” value is listed as “minimally altered”. Moreover, the “decrease of EGFR phosphorylation” value stood at 18% in the data set on EGFR (10 μM, 1 hour); 39% in the data set with EGFR (10 μM, four hours); 27% in the data set with EGFR (30 μM, 1 hour); 52% with EGFR (30 μM, four hours). Besides, the “decrease of Gab1 phosphorylation” value in the data set on Gab1 (10 μM, 1 hour, then EGF, OVCAR8) is recorded as 37%. For the same molecule, the “Gab1 phosphorylation decreased to” value in the data set on Gab1 (all other time points and concentrations (10 μM 4 hours; 30 μM 1 and 4 hours)) is recorded as ≤ 5%. In addition, the “Factor Xa generation” value in data set [2] is “dose dependent decrease”. For the same molecule, the “lung metastasis score (scale 0–4)” value in the data set on OVCAR8 tumors [3] (32 days, control group 2.5) was 0.25. Further, in the data set with OVCAR8 tumors [3] (day 32), the “mean decrease in tumor volume compared to controls” value is listed as 42%. In addition, in the data set on OVCAR8 tumors [4] (30 mg/kg zafirlukast daily added to 5 mg/kg cisplatin and 120 mg/kg gemcitabine weekly, after 4 weeks), the “mean decrease of tumor volume relative to cisplatin-gemcitabine alone” value is listed as 38%. For the same molecule, in the data set on OVCAR8 tumors [4] (zafirlukast plus cisplatin and gemcitabine, end of the study), the “decrease in tumor volume compared to the vehicle control” value came out at 83%. Further, in the data set with CA-125 (40 mg twice daily, four women), the CA-125 response result was “None of the women demonstrated a decrease in CA-125”. The “mean change in CA-125” value in the data set with CA-125 (following 40 mg twice daily, 0.036 prior to treatment) is recorded as 0.015 U/mL per day. For the same molecule, in the data set with CA-125 (following 40 mg twice daily, 29.8 days prior to treatment), the “mean CA-125 doubling time” value came out at 85.69 days. In the data set with plasma thiol isomerase, the “reduction of plasma thiol isomerase activity” value is “three out of four patients”. For the same molecule, the “grade 3 or higher adverse events” value in data set [5] is “no grade 3 or higher adverse events reported”. Further, the hemorrhage result in data set [5] is “no cases of hemorrhage reported”. Also, in data set [5], the “toxicity considered possibly related to zafirlukast” value is recorded as “headache (grade 1)”. Besides, the “effects on the LTR2 receptor” value with LTR2 receptor is reported as “minimal effects”. The “tolerability of the 40 mg dose” value in data set [6] was “well tolerated”. Further, the peak plasma concentration in data set [7] is reported as ~ 3 μM.
Consider `CC(C)(O)c1ccccc1CC[C@@H](SCC1(CC(=O)O)CC1)c1cccc(/C=C/c2ccc3ccc(Cl)cc3n2)c1` [montelukast], for which the “inhibition of PDI” value against PDI is “inhibited all four thiol isomerases albeit with less potency”. Moreover, the “inhibition of ERp5” value against ERp5 is “inhibited all four thiol isomerases albeit with less potency”. Further, the “inhibition of ERp57” value against ERp57 is recorded as “inhibited all four thiol isomerases albeit with less potency”. Also, the “inhibition of ERp72” value on ERp72 is on record as “inhibited all four thiol isomerases albeit with less potency”. Moreover, the “potency at inhibiting the LTR1 receptor, times more potent than zafirlukast” value in the data set with LTR1 receptor is reported as 2–3 times. Besides, in the data set with LTR2 receptor, the “effects on the LTR2 receptor” value is on record as “minimal effects”.
PACMA-31: in the data set with OVCAR8 cells, the “OVCAR8 cell viability, time course” value is “minimally altered”. Also, the “inhibition of EGFR activation” value in the data set on EGFR (OVCAR8, Figure 4B) is recorded as “inhibited EFGR activation in a concentration-dependent manner”.
